Data reported in ChEMBL document CHEMBL5230179, “Novel irreversible peptidic inhibitors of transglutaminase 2” (RSC Med Chem, 2023).
Activity calls are given as the source filed them. The rule behind the calls is not given here.

Assays:
[1] = biological target: T1, Protein-glutamine gamma-glutamyltransferase (Homo sapiens) (UniProt P21980); assay: Irreversible inhibition of recombinant human TG2 expressed in Escherichia coli BL21 assessed as ratio of Kinact/Ki using AL5 as substrate by continuous chromogenic assay
T1 sequence (whole entry): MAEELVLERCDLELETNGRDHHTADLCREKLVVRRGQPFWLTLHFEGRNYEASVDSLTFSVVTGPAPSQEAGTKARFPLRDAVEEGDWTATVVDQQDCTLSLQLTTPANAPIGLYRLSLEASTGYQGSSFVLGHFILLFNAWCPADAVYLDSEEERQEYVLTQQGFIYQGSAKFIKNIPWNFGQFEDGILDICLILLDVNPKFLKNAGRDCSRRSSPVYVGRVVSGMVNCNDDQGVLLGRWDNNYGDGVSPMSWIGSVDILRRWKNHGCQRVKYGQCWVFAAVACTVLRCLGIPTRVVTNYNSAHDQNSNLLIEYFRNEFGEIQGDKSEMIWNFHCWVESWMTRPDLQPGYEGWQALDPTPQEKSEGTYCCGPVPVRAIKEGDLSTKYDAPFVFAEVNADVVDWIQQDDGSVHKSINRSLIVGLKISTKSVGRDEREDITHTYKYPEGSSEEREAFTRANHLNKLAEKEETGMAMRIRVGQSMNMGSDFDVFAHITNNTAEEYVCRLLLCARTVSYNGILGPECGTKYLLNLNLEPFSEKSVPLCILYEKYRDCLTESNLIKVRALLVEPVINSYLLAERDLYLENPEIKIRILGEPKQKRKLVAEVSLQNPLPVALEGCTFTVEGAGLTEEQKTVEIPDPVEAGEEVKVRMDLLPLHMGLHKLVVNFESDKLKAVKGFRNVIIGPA
Procedure, shortened: (§1)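 Human TG2 expressed and purified from E. coli BL21; AL5 (Cbz-Glu(γ-p-nitrophenyl ester)-Gly-OH) hydrolysis read at 405 nm for 20 min at 25 °C under Kitz–Wilson conditions; final 100 µM AL5, 50 mM MOPS pH 6.9, 7.5 mM CaCl2, 5 mU/mL TG2, <5% DMSO; ≥4 inhibitor levels; rate constants fitted by saturation model against [I]/α (α = 1 + [S]/KM) for kinact and KI.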

[2] = biological target: T2, Protein-glutamine gamma-glutamyltransferase (Homo sapiens, UniProt P21980); assay: Irreversible inhibition of recombinant human TG2 expressed in Escherichia coli BL21 assessed as inhibition constant using AL5 as substrate by continuous chromogenic assay; procedure, shortened: as §1
T2 sequence (P21980 whole entry): T1 sequence (whole entry)

[3] = biological target: T1, Protein-glutamine gamma-glutamyltransferase (Homo sapiens); assay: Irreversible inhibition of recombinant human TG2 expressed in Escherichia coli BL21 assessed as Kinact using AL5 as substrate by continuous chromogenic assay; procedure, shortened: as §1
[4] = biological target: T1, Protein-glutamine gamma-glutamyltransferase (Homo sapiens); assay: Irreversible inhibition of recombinant human TG2 expressed in Escherichia coli BL21 assessed as ratio of Kinact/Ki using AL5 as substrate by linear regression analysis
Procedure, shortened: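 Same TG2/AL5 continuous 405 nm assay (100 µM AL5, 5 mU/mL TG2, 50 mM MOPS, 7.5 mM CaCl2, 25 °C, 20 min); where saturation was not reached, rate constants of the lowest 3 inhibitor concentrations fitted by linear regression, slope taken as kinact/KI.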

[5] = Apparent permeability from basolateral to apical side in MDCK-MDR1 cells; type: ADME, cell-based, Canis lupus familiaris; conditions: dog
[6] = tested on: SCC-13; assay: Inhibition of cell invasion in human SCC-13 cells at 10 to 50 uM measured over 20 hrs by DAPI staining based fluorescence microscopic analysis; type: functional; conditions: dose 10-50 µM
Procedure, shortened: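 Matrigel-coated inserts (8-µm pores); 20,000 SCC-13 cells seeded in upper chamber in growth medium with 1% FCS, lower chamber 10% FCS; invasion followed over 0–20 h; membrane fixed in 4% paraformaldehyde, nuclei DAPI-stained, cells on lower surface counted by fluorescence microscopy.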

[7] = Apparent permeability from apical to basolateral side in MDCK-MDR1 cells; type: ADME, cell-based, Canis lupus familiaris; conditions: dog
[8] = tested on: MDR1; assay: Efflux ratio of apparent permeability in MDCK-MDR1 cells; type: ADME, cell-based, Canis lupus familiaris; conditions: dog
[9] = Lipophilicity, logP of the compound; type: physicochemical; conditions: octanol/water
[10] = tested on: SCC-13; assay: Antiproliferative activity against human SCC-13 cells assessed as dose-dependent inhibition at 25 to 100 uM incubated for 48 hrs by Coulter cell counter analysis; type: functional, cell-based; conditions: dose 25-100 µM

C=CC(=O)NCCCC[C@H](NC(=O)OCc1ccccc1)C(=O)N1CCN(C(=O)[C@@H](NC(=O)c2cccc3ccccc23)C(C)CC)CC1 (some centres undefined)
Ratio [1]: 300 10^3/M/min | Ki [2]: 8.1 µM | Kinact [3]: 2.4 min⁻¹

C=CC(=O)NCCCC[C@H](NC(=O)OCc1ccccc1)C(=O)N1CCN(C(=O)[C@@H](NC(=O)c2cccc3ccccc23)C(C)C)CC1
Ratio [1]: 272 10^3/M/min | Ki [2]: 2.9 µM | Kinact [3]: 0.79 min⁻¹

C=CC(=O)NCCCC[C@H](NC(=O)OCc1ccccc1)C(=O)N1CCN(C(=O)[C@H](NC(=O)c2cccc3ccccc23)C(C)C)CC1
Ratio [1]: 595 10^3/M/min | Ki [2]: 1.3 µM | Kinact [3]: 0.75 min⁻¹

C=CC(=O)NCCCC[C@H](NC(=O)Cc1ccccc1Cl)C(=O)N1CCN(C(=O)[C@H](C)NC(=O)c2cccc3ccccc23)CC1
Ratio [1]: 211 10^3/M/min | Ki [2]: 9.3 µM | Kinact [3]: 1.97 min⁻¹

C=CC(=O)NCCCC[C@H](NC(=O)OCc1ccccc1)C(=O)N1CCN(C(=O)[C@H](CC(C)C)NC(=O)c2cccc3ccccc23)CC1
Ratio [1]: 240 10^3/M/min | Ki [2]: 12.8 µM | Kinact [3]: 3.1 min⁻¹

C=CC(=O)NCCCC[C@H](NC(=O)Cc1ccccc1F)C(=O)N1CCN(C(=O)[C@H](C)NC(=O)c2cccc3ccccc23)CC1
Ratio [1]: 502 10^3/M/min | Ki [2]: 3.3 µM | Kinact [3]: 1.68 min⁻¹

C=CC(=O)NCCCC[C@H](NC(=O)Cc1ccccc1C)C(=O)N1CCN(C(=O)[C@H](Cc2ccccc2)NC(=O)c2cccc3ccccc23)CC1
Ratio [1]: 171 10^3/M/min | Ki [2]: 8.8 µM | Kinact [3]: 1.51 min⁻¹

C=CC(=O)NCCCC[C@H](NC(=O)OCc1ccccc1)C(=O)NCC(=O)N1CCN(C(=O)c2cccc3ccccc23)CC1
Ratio [1]: 330 10^3/M/min | Ki [2]: 2.3 µM | Kinact [3]: 0.77 min⁻¹

C=CC(=O)NCCCC[C@H](NC(=O)OCc1ccccc1)C(=O)N[C@@H](C(=O)N1CCN(C(=O)c2cccc3ccccc23)CC1)C(C)C
Ratio [1]: 65 10^3/M/min | Ki [2]: 3.4 µM | Kinact [3]: 0.22 min⁻¹

C=CC(=O)NCCCC[C@H](NC(=O)Cc1ccccc1Br)C(=O)N1CCN(C(=O)[C@H](Cc2ccccc2)NC(=O)c2cccc3ccccc23)CC1
Ratio [1]: 182 10^3/M/min | Ki [2]: 1.3 µM | Kinact [3]: 0.24 min⁻¹

C=CC(=O)NCCCC[C@H](NC(=O)Cc1ccccc1Cl)C(=O)N1CCN(C(=O)[C@@H](Cc2ccccc2)NC(=O)c2cccc3ccccc23)CC1
Ratio [4]: 127 10^3/M/min

C=CC(=O)NCCCC[C@H](NC(=O)OCc1ccccc1)C(=O)N1CCN(C(=O)[C@@H](Cc2ccccc2)NC(=O)c2cccc3ccccc23)CC1
Papp B→A [5]: 5.46 ×10⁻⁶ cm/s | inhibition [6]: Active | Ratio [1]: 760 10^3/M/min | Papp A→B [7]: 0.06 ×10⁻⁶ cm/s | efflux ratio [8]: 96.7 | logP [9]: 2.73 | Activity [10]: inactive | Ki [2]: 1 µM | Kinact [3]: 0.8 min⁻¹

C=CC(=O)NCCCC[C@H](NC(=O)OCc1ccccc1)C(=O)N1CCN(C(=O)[C@@H](C)NC(=O)c2cccc3ccccc23)CC1
Ratio [1]: 590 10^3/M/min | Ki [2]: 1.3 µM | Kinact [3]: 0.75 min⁻¹

C=CC(=O)NCCCC[C@H](NC(=O)Cc1ccccc1Cl)C(=O)N1CCN(C(=O)[C@@H](C)NC(=O)c2cccc3ccccc23)CC1
Ratio [4]: 170 10^3/M/min

C=CC(=O)NCCCC[C@H](NC(=O)OCc1ccccc1)C(=O)N1CCN(C(=O)[C@@H](CC(C)C)NC(=O)c2cccc3ccccc23)CC1
Ratio [1]: 330 10^3/M/min | Ki [2]: 4.4 µM | Kinact [3]: 1.4 min⁻¹

C=CC(=O)NCCCC[C@H](NC(=O)Cc1ccccc1C)C(=O)N1CCN(C(=O)[C@@H](Cc2ccccc2)NC(=O)c2cccc3ccccc23)CC1
Ratio [4]: 238 10^3/M/min

C=CC(=O)NCCCC[C@H](NC(=O)Cc1ccccc1C)C(=O)N1CCN(C(=O)[C@@H](C)NC(=O)c2cccc3ccccc23)CC1
Ratio [1]: 374 10^3/M/min | Ki [2]: 14.9 µM | Kinact [3]: 5.59 min⁻¹

C=CC(=O)NCCCC[C@H](NC(=O)Cc1ccccc1Br)C(=O)N1CCN(C(=O)[C@@H](C)NC(=O)c2cccc3ccccc23)CC1
Ratio [1]: 209 10^3/M/min

C=CC(=O)NCCCC[C@H](NC(=O)OCc1ccccc1)C(=O)N1CCN(C(=O)[C@H](C)NC(=O)c2cccc3ccccc23)CC1
Ratio [1]: 610 10^3/M/min | Ki [2]: 2.3 µM | Kinact [3]: 1.4 min⁻¹

C=CC(=O)NCCCC[C@H](NC(=O)Cc1ccccc1Br)C(=O)N1CCN(C(=O)[C@H](C)NC(=O)c2cccc3ccccc23)CC1
Ratio [1]: 275 10^3/M/min | Ki [2]: 9.8 µM | Kinact [3]: 2.69 min⁻¹

C=CC(=O)NCCCC[C@H](NC(=O)Cc1ccccc1C)C(=O)N1CCN(C(=O)[C@H](C)NC(=O)c2cccc3ccccc23)CC1
Ratio [1]: 418 10^3/M/min | Ki [2]: 9.5 µM | Kinact [3]: 3.95 min⁻¹

C=CC(=O)NCCCC[C@H](NC(=O)Cc1ccccc1Cl)C(=O)N1CCN(C(=O)[C@H](Cc2ccccc2)NC(=O)c2cccc3ccccc23)CC1
Ratio [1]: 155 10^3/M/min | Ki [2]: 1.6 µM | Kinact [3]: 0.25 min⁻¹

C=CC(=O)NCCCC[C@H](NC(=O)OCc1ccccc1)C(=O)N1CCN(C(=O)CNC(=O)c2cccc3ccccc23)CC1
Papp B→A [5]: 8.43 ×10⁻⁶ cm/s | Ratio [1]: 513 10^3/M/min | Papp A→B [7]: 0.55 ×10⁻⁶ cm/s | efflux ratio [8]: 15.5 | logP [9]: 2.99 | Ki [2]: 0.3 µM | Kinact [3]: 0.16 min⁻¹

C=CC(=O)NCCCC[C@H](NC(=O)Cc1ccccc1Br)C(=O)N1CCN(C(=O)[C@@H](Cc2ccccc2)NC(=O)c2cccc3ccccc23)CC1
Ratio [4]: 132 10^3/M/min

C=CC(=O)NCCCC[C@H](NC(=O)Cc1ccccc1OC)C(=O)N1CCN(C(=O)[C@H](C)NC(=O)c2cccc3ccccc23)CC1
Ratio [1]: 252 10^3/M/min | Ki [2]: 6 µM | Kinact [3]: 1.52 min⁻¹

C=CC(=O)NCCCC[C@H](NC(=O)OCc1ccccc1)C(=O)N1CCN(C(=O)[C@H](Cc2ccccc2)NC(=O)c2cccc3ccccc23)CC1
Ratio [1]: 470 10^3/M/min | Ki [2]: 2.1 µM | Kinact [3]: 0.99 min⁻¹

C=CC(=O)NCCCC[C@H](NC(=O)Cc1ccc(F)cc1F)C(=O)N1CCN(C(=O)[C@H](C)NC(=O)c2cccc3ccccc23)CC1
Ratio [1]: 225 10^3/M/min | Ki [2]: 5.1 µM | Kinact [3]: 1.16 min⁻¹

C=CC(=O)NCCCC[C@H](NC(=O)OCc1ccccc1)C(=O)N[C@H](C(=O)N1CCN(C(=O)c2cccc3ccccc23)CC1)C(C)C
Ratio [1]: 56 10^3/M/min | Ki [2]: 5.1 µM | Kinact [3]: 0.29 min⁻¹
